Compounds with a hit are over-represented: about 1.9% of the library has one in this group of screens.
Hck-Nef inh: human Hck-Nef kinase inhibition | P08631 | Recombinant Hck-YEEI plus Nef, Z-Lyte FRET kinase assay | inhibition, % at 20 µM | hit rate 0.68% among 220,000 | AID 463187;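 active = Hck-Nef kinase inhibition above about 50%, limit read from the data; inactive = inhibition below that limit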;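 also: 0% = DMSO with Hck plus Nef and 100% = Hck alone without Nef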
Target sequence (P08631 whole entry, looked up): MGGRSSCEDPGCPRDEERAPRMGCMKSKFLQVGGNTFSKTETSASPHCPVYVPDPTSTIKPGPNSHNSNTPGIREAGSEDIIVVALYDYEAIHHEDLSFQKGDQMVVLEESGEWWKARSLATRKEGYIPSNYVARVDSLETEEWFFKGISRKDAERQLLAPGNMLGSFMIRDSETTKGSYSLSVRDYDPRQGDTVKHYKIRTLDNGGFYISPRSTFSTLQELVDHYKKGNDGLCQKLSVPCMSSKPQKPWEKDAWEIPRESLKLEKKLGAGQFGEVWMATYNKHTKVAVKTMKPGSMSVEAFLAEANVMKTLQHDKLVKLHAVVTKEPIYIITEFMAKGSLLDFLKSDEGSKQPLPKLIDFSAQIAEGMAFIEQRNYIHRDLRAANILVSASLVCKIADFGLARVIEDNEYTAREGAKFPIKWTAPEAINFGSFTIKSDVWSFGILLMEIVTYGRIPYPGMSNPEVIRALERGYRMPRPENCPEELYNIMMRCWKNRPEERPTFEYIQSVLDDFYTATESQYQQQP
Runt-SMMHC FRET: blocks binding of human RUNX1 Runt domain to CBFb-SMMHC. Q01196+Q13951. Cerulean-Runt/Venus-CBFb-SMMHC FRET ratio 530/480, 1 h. inhibition, % at 20 µM. hit rate 0.74% among 220,000. AID 1434;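 active = mean inhibition across duplicate retests at 20 µM reaching about 50%, limit read from the data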;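 also: 0% = DMSO wells and 100% = wells with excess untagged CBFb-SMMHC; inhibitors lower the FRET ratio by blocking Runt binding to CBFb-SMMHC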
RanGTP-Impb inh: disruptors of Ran-importin-beta complex formation – biochemical, FRET, CFP-Ran, YFP-importin-beta, homogeneous, primary screen | AID 2216 | hit rate 1.1% among 300,000 | cell-free CFP-Ran/YFP-importin-beta FRET ratio | inhibition, % (no concentration beside the values);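 active = more than half of the replicate wells show a fall in the fluorescence ratio signal beyond about 16%, limit read from the data, passing the limit was not always enough; inconclusive = exactly half of the replicate wells pass the set limit; inactive = fewer than half of replicates pass the limit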;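 also: 0% = DMSO wells and 100% = Ran loaded with GDP instead of GTP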
Runt-CBFb FRET: blocks binding of human RUNX1 Runt domain to CBFb. Q01196+Q13951. Cerulean-Runt/Venus-CBFb FRET ratio 530/480, 1 h. inhibition, % at 20 µM. hit rate 0.46% among 220,000. AID 1496;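 active = inhibition over about 50% at 20 µM in the single-dose screen, limit read from the data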;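 also: 0% = DMSO wells and 100% = excess unlabeled CBFb competitor control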
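test system = Cerulean-tagged RUNX1 Runt domain (FRET donor) fusion protein | reagent = Venus-CBFb binding partner, 100 nM | incubation = protein complex preformed 1 h, compound exposure 1 h, room temperature, dark | detection = FRET fluorescence | read-out basis = loss of energy transfer signal | controls = 5 µM unlabeled CBFb as full-inhibition high control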
Tb hexokinase: T. brucei hexokinase 1 inhibition | inhibition, % at 10 µM | hit rate 0.11% among 220,000 | recombinant TbHK1, G6PDH-coupled NADH A340;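 active = inhibition of 50% or more in the single-dose primary screen; inactive = inhibition below 50%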
YIC FRET counter: counter-screen: alters YIC FRET probe signal. shares compounds with RanGTP-Impb inh. Purified YIC probe, intramolecular FRET ratio YFP/CFP. IC50, µM. hit rate 40% among 1,000;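 active = fitted half-maximal inhibitory concentration no more than tenfold above the top dose tested; inconclusive = flat fit with 30 to 70% activity, or poor fit; inactive = half-maximal concentration beyond tenfold above the top dose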
* = called active by the depositor; ? = inconclusive; . = no result shown.

SMILES	Hck-Nef inh	Runt-SMMHC FRET	RanGTP-Impb inh	Runt-CBFb FRET	Tb hexokinase	YIC FRET counter
O=C(COc1ccc(Cl)cc1)NN=C1CCCCCCC1	.	.	0.5	.	.	.
CCOC(=O)c1c(N2C(=O)Nc3ccccc3N2O)sc2c1CCCC2	4.1	-0.6	20.3*	0.5	20.6	>50
CCN(CC)S(=O)(=O)c1cc(C(=O)Nc2ccccc2[N+](=O)[O-])ccc1Cl	-2.2	0.4	25.5*	-2.4	30.3	>50
Cc1c(CC(=O)N2CCN(C(=O)C3COc4ccccc4O3)CC2)c(=O)oc2cc(O)c(Cl)cc12 (stereo not drawn)	.	.	43.8*	.	.	2.9*
COC(=O)[C@H]1[C@H](c2ccccc2)[C@H](C(=O)OC)O[C@H]1c1ccccc1	.	.	5.3	.	.	.
COc1cc(/C=C2\SC(=S)N(C(C(=O)O)c3ccccc3)C2=O)ccc1O (stereo not drawn)	9.8	-161.9	-17.9	-51.8	-18.4	.
CC1SC(=S)N(c2ccc(N(C)C)cc2)C1=O (stereo not drawn)	.	.	0.2	.	.	.
COc1cccc(-c2coc3c(C)c4oc(=O)c(CC(=O)O)c(C)c4cc23)c1	.	.	23.6*	.	.	>50
Cc1c(OCC(=O)N[C@H](C(=O)O)c2ccccc2)ccc2c3c(c(=O)oc12)CCCC3	.	.	5.3	.	.	.
CCn1c(O)c(C=Nc2ccccc2)sc1=S	-11.9	68.5*	36.9*	34.7	8.3	16.8*
COc1ccccc1C1CC(c2ccc(Cl)cc2)Nc2nc(N)nn21 (stereo not drawn)	1.1	4.2	18.2*	-0.7	-7.8	>50
Cc1nn(C)c(Oc2ccc(Cl)cc2)c1C(=O)O	1.9	4.3	23.2*	0.3	-0.1	>50
Cc1cccc(NC(=O)c2cc(S(=O)(=O)N(C)c3ccc(F)cc3)ccc2Cl)n1	.	.	20.1*	.	.	>50
Cn1c(SCc2ccccc2F)nnc1-c1ccccn1	6.1	-1.0	20.5*	0.8	-6.1	>50
O=C(CCCCCN1C(=O)[C@@H]2Cc3ccccc3CN2C1=O)Nc1cccc(F)c1	.	.	1.9	.	.	.
CCOc1ccc(C(=O)c2cc3ccc(O)cc3oc2=O)cc1	31.8	90.0*	52.7*	86.5*	-11.8	7.96*
O=C(c1ccc2c3c(cccc13)CC2)C1CCCN(Cc2cccnc2)C1 (stereo not drawn)	16.8	-3.6	-2.9	-4.2	-9.4	.
CCC(C)c1ccc(NC(=O)Nc2cccnc2)cc1 (stereo not drawn)	.	.	5.1	.	.	.
Cc1ccc(-n2nc3c(c2NC(=O)c2ccc4c(c2)OCO4)CS(=O)(=O)C3)cc1C	.	.	0.1	.	.	.
Nc1c(C(=O)NC2CCCC2)c2nc3ccccc3nc2n1/N=C/c1ccco1	11.7	25.3	26.4*	20.8	-12.5	9.48*
Cc1cc2cc(C)c(NCCNC(=O)c3ccccc3Cl)nc2cc1C	-2.1	-5.3	?	-2.7	-11.3	.
COc1cc(C2C(C#N)=C(N)N(c3cccnc3)C3=C2C(=O)CCC3)ccc1O (stereo not drawn)	8.6	-13.1	14.1	2.3	-17.4	.
COc1ccc(CCC(=O)Nc2ccc3c(c2)OCO3)cc1OC	.	.	0.3	.	.	.
CCOC(=O)c1[nH]c(C)c(C(=O)N(C)Cc2ccccc2)c1C	-0.2	1.1	25.5*	6.2	3.8	>50
COc1cc(C(=O)Oc2c(CN3CCOCC3)cc(Cl)c3cccnc23)cc(OC)c1OC	-0.1	1.4	16.1*	1.1	-14.3	>50
SMILES	Hck-Nef inh	Runt-SMMHC FRET	RanGTP-Impb inh	Runt-CBFb FRET	Tb hexokinase	YIC FRET counter
COc1ccc(Br)cc1/C=C/C(=O)NC(=S)Nc1ccc(CN2CCOCC2)cc1	.	.	50.2*	.	.	>50
COc1ccc(-c2coc3c(C)c4oc(=O)c(CC(=O)O)c(C)c4cc23)cc1	.	.	11.5	.	.	.
Cc1nc(NCCCn2ccnc2)c2ccccc2n1	-6.7	-3.9	-0.9	-0.8	-3.1	.
CC(C)c1ccc(S(=O)(=O)c2cc3cc(Br)ccc3oc2=O)cc1	-0.1	-29.5	4.0	-10.3	-4.3	.
O=C1OC(c2ccc(F)cc2)=C/C1=C\c1ccc(O)cc1	.	.	-3.3	.	.	.
O=c1cn[nH]c2ccccc12	6.7	-9.5	20.7*	2.0	-45.4	>50
CCN(CC)c1ccc(/C=C(\C#N)C(N)=S)cc1	25.1	-27.7	3.2	-18.4	-9.1	.
O=C1NC(c2ccc(F)cc2)Oc2ccccc21 (stereo not drawn)	.	.	-3.5	.	.	.
CC(C)c1ccc(CN2CCC(Oc3ccc(C(=O)N4CCCC4)cc3)CC2)cc1	.	.	21.1*	.	.	>50
COc1cc(/C(O)=C(\C#N)c2nc3ccccc3[nH]2)cc(OC)c1OC	.	.	40.3*	.	.	7.43*
O=C(CN1CCOCC1)NNc1c2ccccc2nc2ccccc12	11.5	7.7	19.1*	13.3	-12.6	>50
COC(=O)C(C)Oc1ccc2c(c1)O/C(=C\c1ccco1)C2=O (stereo not drawn)	.	.	20.8*	.	.	17.4*
Cc1cc(C)c(C#N)c(Nc2ccccc2C)n1	.	.	19.2*	.	.	>50
COc1ccc(C(=O)Oc2ccc3ccc(=O)oc3c2)cc1	.	.	0.2	.	.	.
O=C(N/N=C/c1ccc(-c2ccccc2Cl)o1)c1ccccc1	-34.3	0.1	20.5*	0.2	-1.4	>50
CCN(CC(=O)NCc1cccs1)C(=O)C(c1ccccc1)c1ccccc1	.	.	0.5	.	.	.
CCNc1nnc(CSc2nc3ccccc3s2)s1	10.1	3.0	18.4*	0.0	1.3	>50
CC(C)(C)CN1CCC(n2nccc2NC(=O)c2ccccc2Cl)CC1	.	.	19.7*	.	.	>50
Fc1ccccc1N1CC(c2ccccc2)C(c2cccs2)=N1 (stereo not drawn)	39.0	61.6*	19.5*	27.5	-3.1	13.9*
C/C(=N\OCc1ccccc1)c1c(O)cc(C(C)C)n(-c2ccccc2)c1=O	4.3	-1.2	-0.5	-1.7	7.0	.
N#CCCN(C(=O)Nc1ccc(Cl)cc1)c1ccccc1	-8.9	-4.0	95.6*	-0.6	0.5	>50
CCNC(=O)/C(=C/c1ccco1)NC(=O)/C=C/c1ccccc1	-0.1	1.0	1.6	0.1	-25.6	.
O=C(O)c1ccccc1C(=O)Nc1ccc(Br)c2cccnc12	6.4	3.6	17.1*	16.0	-10.2	>50
COc1ccccc1N(C)S(=O)(=O)c1ccc(Cl)c(C(=O)Nc2cccc(C)n2)c1	.	.	7.9	.	.	.
O=C(c1ccco1)N1CCN(c2cc(=O)n(-c3ccc(Cl)cc3)c(=O)[nH]2)CC1	0.1	2.5	48.0*	0.1	-2.2	>50
CCN(CC)C(=O)C1CCCN(c2ccccc2[N+](=O)[O-])C1 (stereo not drawn)	7.4	-3.5	-2.2	3.1	-9.5	.
COc1cc(/C=N/NC(=O)c2cc(C)oc2C)ccc1O	29.1	-0.3	24.4*	0.2	-31.2	>50
